Experiment [1] concerns the target T1, Cholecystokinin receptor type A (Cavia porcellus, UniProt Q63931).
T1 sequence (Q63931 whole entry): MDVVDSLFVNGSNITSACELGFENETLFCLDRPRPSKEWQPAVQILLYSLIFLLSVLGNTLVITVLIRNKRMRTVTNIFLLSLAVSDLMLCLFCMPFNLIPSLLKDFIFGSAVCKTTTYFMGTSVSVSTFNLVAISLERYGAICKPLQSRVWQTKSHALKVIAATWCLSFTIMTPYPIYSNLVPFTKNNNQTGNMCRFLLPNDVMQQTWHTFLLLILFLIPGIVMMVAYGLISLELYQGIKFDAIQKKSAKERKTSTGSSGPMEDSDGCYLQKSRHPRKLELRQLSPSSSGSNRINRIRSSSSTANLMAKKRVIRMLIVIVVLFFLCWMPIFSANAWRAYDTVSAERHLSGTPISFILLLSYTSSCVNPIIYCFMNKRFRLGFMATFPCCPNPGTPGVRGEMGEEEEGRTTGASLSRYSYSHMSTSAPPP
Kind of experiment: In vitro smooth muscle contraction activity in guinea pig gall bladder cholecystokinin type A receptor. It is filed as functional, tissue-based. The gist of the method:
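Isolated guinea pig tissue strips, equilibrated 90 min with periodic tension readjustment and bath changes. Isometric force recorded. Cumulative-free concentration-response curves from increasing peptide concentrations, strips washed three times with 5–15-min intervals between doses. Carbachol test dose (100 nM) measured before, during and after as control. EC50 from curves; points in duplicate, mean ± SEM of at least three experiments.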

For experiment [2], the target named is Cholecystokinin receptor (Cavia porcellus). Kind of experiment: In vitro smooth muscle contraction activity in guinea pig ileum consists of two or three CCK receptor subtypes.
Experiment [3] concerns the target Gastrin/cholecystokinin type B receptor (Cavia porcellus). Kind of experiment: In vitro smooth muscle contraction activity in guinea pig stomach consisting of CCK/gastrin receptor subtype.
The species named for experiment [4] is Cavia porcellus. Briefly: Relative Potency(RP %) (EC50) was calculated by using smooth muscle contraction assay in guinea pig ileum with relative to Ac[Nle28,31]CCK(26-33)(EC50). It is filed as functional. Put shortly: (§1)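 Same isolated guinea pig tissue contraction set-up: 90 min equilibration, isometric force, increasing peptide concentrations with three washes at 5–15-min intervals, 100 nM carbachol control.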

Experiment [5] is filed under the species Cavia porcellus. Kind of experiment: Relative Potency(RP %) (EC50) was calculated by using smooth muscle contraction assay in guinea pig stomach with relative to Ac[Nle28,31]CCK(26-33)(EC50). It counts as functional, Muscle tissue. The gist of the method:
as §1

Experiment [6] is filed under the species Cavia porcellus. Briefly: Relative Potency(RP %) (EC50) was calculated by using smooth muscle contraction assay in guinea pig gallbladder with relative to Ac[Nle28,31]CCK(26-33)(EC50). It is filed as functional, Muscle tissue. The gist of the method:
as §1

Results on eight compounds are retold here after ChEMBL document CHEMBL1125498, “N-methylated analogs of Ac[Nle28,31]CCK(26-33): synthesis, activity, and receptor selectivity” (J Med Chem, 1992).

Where a SMILES comes first, the peptide text is derived from it. [ ]: non-standard residue; d: D form. sY = N[C@@H](Cc1ccc(OS(=O)(=O)O)cc1)C(=O)O; Nle = CCCC[C@H](N)C(=O)O

Usually EC50 stands for the concentration giving half of the maximal effect. A high value points to a less potent agent.

For `CCCC[C@H](NC(=O)[C@H](Cc1ccc(OS(=O)(=O)O)cc1)NC(=O)[C@H](CC(=O)O)NC(C)=O)C(=O)NCC(=O)N[C@@H](Cc1c[nH]c2ccccc12)C(=O)N[C@@H](CCCC)C(=O)N(C)[C@@H](CC(=O)O)C(=O)N[C@@H](Cc1ccccc1)C(N)=O`, the EC50 in experiment [1] is 2 nM. That is a single-digit nanomolar value.
For `CCCC[C@H](NC(=O)[C@H](Cc1ccc(OS(=O)(=O)O)cc1)NC(=O)[C@H](CC(=O)O)NC(C)=O)C(=O)NCC(=O)N[C@@H](Cc1c[nH]c2ccccc12)C(=O)N[C@@H](CCCC)C(=O)N[C@@H](CC(=O)O)C(=O)N(C)[C@@H](Cc1ccccc1)C(N)=O`, in experiment [1], a half-maximal effect (EC50) was put at 3 nM.
On to `CCCC[C@H](NC(=O)[C@H](Cc1ccc(OS(=O)(=O)O)cc1)NC(=O)[C@H](CC(=O)O)NC(C)=O)C(=O)NCC(=O)N[C@@H](Cc1c[nH]c2ccccc12)C(=O)N(C)[C@@H](CCCC)C(=O)N[C@@H](CC(=O)O)C(=O)N[C@@H](Cc1ccccc1)C(N)=O`, for which the EC50 in experiment [2] worked out at 37 nM; in experiment [3], 140 nM; in experiment [1], 20 nM. Further, the “Relative Potency” value was 4 in the experiment filed under Cavia porcellus [4], 10 in the experiment listed under Cavia porcellus [5] and 6 in the experiment filed under Cavia porcellus [6].
`CCCC[C@H](NC(=O)[C@H](Cc1ccc(OS(=O)(=O)O)cc1)NC(=O)[C@H](CC(=O)O)NC(C)=O)C(=O)NCC(=O)N(C)[C@@H](Cc1c[nH]c2ccccc12)C(=O)N[C@@H](CCCC)C(=O)N[C@@H](CC(=O)O)C(=O)N[C@@H](Cc1ccccc1)C(N)=O`: the EC50 in experiment [1] is 53 nM.
Same read-out and setting: in the case of `CCCC[C@H](NC(=O)[C@H](Cc1c[nH]c2ccccc12)NC(=O)CN(C)C(=O)[C@H](CCCC)NC(=O)[C@H](Cc1ccc(OS(=O)(=O)O)cc1)NC(=O)[C@H](CC(=O)O)NC(C)=O)C(=O)N[C@@H](CC(=O)O)C(=O)N[C@@H](Cc1ccccc1)C(N)=O` it was 0.1 nM; in that of `CCCC[C@H](NC(=O)[C@H](Cc1ccc(OS(=O)(=O)O)cc1)NC(=O)[C@H](CC(=O)O)NC(C)=O)C(=O)NCC(=O)N[C@@H](Cc1c[nH]c2ccccc12)C(=O)N[C@@H](CCCC)C(=O)N[C@@H](CC(=O)O)C(=O)N[C@@H](Cc1ccccc1)C(N)=O`, 1.2 nM; in that of `CCCC[C@H](NC(=O)[C@H](Cc1c[nH]c2ccccc12)NC(=O)CNC(=O)[C@H](CCCC)NC(=O)[C@H](Cc1ccc(OS(=O)(=O)O)cc1)N(C)C(=O)[C@H](CC(=O)O)NC(C)=O)C(=O)N[C@@H](CC(=O)O)C(=O)N[C@@H](Cc1ccccc1)C(N)=O`, 1.4 nM.
Take `CCCC[C@H](NC(=O)[C@H](Cc1c[nH]c2ccccc12)NC(=O)[C@@H]1CCCN1C(=O)[C@H](CCCC)NC(=O)[C@H](Cc1ccc(OS(=O)(=O)O)cc1)NC(=O)[C@H](CC(=O)O)NC(C)=O)C(=O)N[C@@H](CC(=O)O)C(=O)N[C@@H](Cc1ccccc1)C(N)=O` (Ac-D[sY][Nle]PW[Nle]DF-NH2): the EC50 in experiment [2] was 104 nM; in experiment [3] it was 54 nM; in experiment [1], 60 nM. Also, the “Relative Potency” value in the experiment filed under Cavia porcellus [4] was 1.3; in the experiment listed under Cavia porcellus [5], 25; in the experiment filed under Cavia porcellus [6], 2.
